From ChEMBL document CHEMBL1122702, “Radiohalogen-labeled imaging agents. 3. Compounds for measurement of brain blood flow by emission tomography” (J Med Chem, 1984)

How the values were obtained:
Assay type in all cases: ADME, organism-based
Rattus norvegicus [1] = species on record: Rattus norvegicus; test: The distribution of the 131 I-labeled compound at 5 min was evaluated in rat brain as Percent of injected dose in the total organ; settings: in vivo
Method in brief: (§1)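 Male Sprague-Dawley rats (200–300 g, free access to food and water), lightly ether-anesthetized and restrained, received a 0.2 mL saline tail-vein bolus of 10–20 μCi 131I-labeled compound. They were decapitated at the stated time, and organs were excised, weighed and gamma-counted. Percent injected dose was determined against a calibrated external standard made by serial dilution of the injectate. n = 1–4 rats.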

Rattus norvegicus [2] = species on record: Rattus norvegicus; test: Ratio of distribution of the [131I]-labeled compound at 5 min in rat brain over uptake in blood
Method in brief: (§2)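 Male Sprague-Dawley rats (200–300 g, fed ad libitum), ether-anesthetized, got a tail-vein bolus of 0.2 mL saline containing 10–20 μCi 131I compound and were decapitated at the stated time. Organs were weighed and gamma-counted against a serially diluted external standard. Organ/blood ratio was calculated from % dose per gram of organ. Animal numbers per time point were 1–4.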

Rattus norvegicus [3] = species on record: Rattus norvegicus; test: The distribution of the 131 I-labeled compound at 30 min was evaluated in rat liver as Percent of injected dose per gram in the organ; settings: in vivo, 0.5 h; method in brief: as §1
Rattus norvegicus [4] = species on record: Rattus norvegicus; test: The distribution of the 131 I-labeled compound at 5 min was evaluated in rat liver as Percent of injected dose in the total organ; settings: in vivo; method in brief: as §1
Rattus norvegicus [5] = species on record: Rattus norvegicus; test: The distribution of the 131 I-labeled compound at 5 min was evaluated in rat lung as Percent of injected dose per gram in the organ; settings: in vivo; method in brief: as §1
Rattus norvegicus [6] = species on record: Rattus norvegicus; test: Ratio of distribution of the [131I]-labeled compound at 5 min in rat kidney over uptake in blood; settings: other tissue; method in brief: as §2
Rattus norvegicus [7] = species on record: Rattus norvegicus; test: Ratio of distribution of the [131I]-labeled compound at 30 min in rat lung over uptake in blood; settings: other tissue, 0.5 h; method in brief: as §2
Rattus norvegicus [8] = species on record: Rattus norvegicus; test: Ratio of distribution of the [131I]-labeled compound at 30 min in rat liver over uptake in blood; settings: other tissue, 0.5 h; method in brief: as §2
Rattus norvegicus [9] = species on record: Rattus norvegicus; test: The distribution of the 131 I-labeled compound at 30 min was evaluated in rat blood as Percent of injected dose per gram in the organ; settings: in vivo, 0.5 h; method in brief: as §1
Rattus norvegicus [10] = species on record: Rattus norvegicus; test: The distribution of the 131 I-labeled compound at 30 min was evaluated in rat brain as Percent of injected dose in the total organ; settings: in vivo, 0.5 h; method in brief: as §1
Rattus norvegicus [11] = species on record: Rattus norvegicus; test: The distribution of the 131 I-labeled compound at 30 min was evaluated in rat kidney as Percent of injected dose per gram in the organ; settings: in vivo, 0.5 h; method in brief: as §1
Rattus norvegicus [12] = species on record: Rattus norvegicus; test: The distribution of the 131 I-labeled compound at 5 min was evaluated in rat brain as Percent of injected dose per gram in the organ; settings: in vivo; method in brief: as §1
Rattus norvegicus [13] = species on record: Rattus norvegicus; test: Ratio of distribution of the [131I]-labeled compound at 30 min in rat kidney over uptake in blood; settings: other tissue, 0.5 h; method in brief: as §2
Rattus norvegicus [14] = species on record: Rattus norvegicus; test: The distribution of the 131 I-labeled compound at 5 min was evaluated in rat blood as Percent of injected dose per gram in the organ; settings: in vivo; method in brief: as §1
Rattus norvegicus [15] = species on record: Rattus norvegicus; test: The distribution of the 131 I-labeled compound at 30 min was evaluated in rat heart as Percent of injected dose in the total organ; settings: in vivo, 0.5 h; method in brief: as §1
Rattus norvegicus [16] = species on record: Rattus norvegicus; test: The distribution of the 131 I-labeled compound at 5 min was evaluated in rat heart as Percent of injected dose in the total organ; settings: in vivo; method in brief: as §1
Rattus norvegicus [17] = species on record: Rattus norvegicus; test: The distribution of the 131 I-labeled compound at 30 min was evaluated in rat heart as Percent of injected dose per gram in the organ; settings: in vivo, 0.5 h; method in brief: as §1
Rattus norvegicus [18] = species on record: Rattus norvegicus; test: The distribution of the 131 I-labeled compound at 30 min was evaluated in rat lung as Percent of injected dose per gram in the organ; settings: in vivo, 0.5 h; method in brief: as §1
Rattus norvegicus [19] = species on record: Rattus norvegicus; test: Ratio of distribution of the [131I]-labeled compound at 30 min in rat brain over uptake in blood; settings: 0.5 h; method in brief: as §2
Rattus norvegicus [20] = species on record: Rattus norvegicus; test: Ratio of distribution of the [131I]-labeled compound at 5 min in rat lung over uptake in blood; settings: other tissue; method in brief: as §2
Rattus norvegicus [21] = species on record: Rattus norvegicus; test: The distribution of the 131 I-labeled compound at 30 min was evaluated in rat brain as Percent of injected dose per gram in the organ; settings: in vivo, 0.5 h; method in brief: as §1
Rattus norvegicus [22] = species on record: Rattus norvegicus; test: The distribution of the 131 I-labeled compound at 5 min was evaluated in rat heart as Percent of injected dose per gram in the organ; settings: in vivo; method in brief: as §1
Rattus norvegicus [23] = species on record: Rattus norvegicus; test: The distribution of the 131 I-labeled compound at 5 min was evaluated in rat kidney as Percent of injected dose per gram in the organ; settings: in vivo; method in brief: as §1
Rattus norvegicus [24] = species on record: Rattus norvegicus; test: The distribution of the 131 I-labeled compound at 5 min was evaluated in rat kidney as Percent of injected dose in the total organ; settings: in vivo; method in brief: as §1
Rattus norvegicus [25] = species on record: Rattus norvegicus; test: The distribution of the 131 I-labeled compound at 5 min was evaluated in rat liver as Percent of injected dose per gram in the organ; settings: in vivo; method in brief: as §1
Rattus norvegicus [26] = species on record: Rattus norvegicus; test: Ratio of distribution of the [131I]-labeled compound at 5 min in rat heart over uptake in blood; settings: other tissue; method in brief: as §2
Rattus norvegicus [27] = species on record: Rattus norvegicus; test: Ratio of distribution of the [131I]-labeled compound at 30 min in rat heart over uptake in blood; settings: other tissue, 0.5 h; method in brief: as §2
Rattus norvegicus [28] = species on record: Rattus norvegicus; test: The distribution of the 131 I-labeled compound at 30 min was evaluated in rat liver as Percent of injected dose in the total organ; settings: in vivo, 0.5 h; method in brief: as §1
Rattus norvegicus [29] = species on record: Rattus norvegicus; test: The distribution of the 131 I-labeled compound at 30 min was evaluated in rat kidney as Percent of injected dose in the total organ; settings: in vivo, 0.5 h; method in brief: as §1
Rattus norvegicus [30] = species on record: Rattus norvegicus; test: Ratio of distribution of the [131I]-labeled compound at 5 min in rat liver over uptake in blood; settings: other tissue; method in brief: as §2

| Structure (SMILES) | Dose (Rattus norvegicus [1]) | Ratio (Rattus norvegicus [2]) | Dose (Rattus norvegicus [3]) | Dose (Rattus norvegicus [4]) | Dose (Rattus norvegicus [5]) | Ratio (Rattus norvegicus [6]) | Ratio (Rattus norvegicus [7]) | Ratio (Rattus norvegicus [8]) | Dose (Rattus norvegicus [9]) | Dose (Rattus norvegicus [10]) | Dose (Rattus norvegicus [11]) | Dose (Rattus norvegicus [12]) | Ratio (Rattus norvegicus [13]) | Dose (Rattus norvegicus [14]) | Dose (Rattus norvegicus [15]) | Dose (Rattus norvegicus [16]) | Dose (Rattus norvegicus [17]) | Dose (Rattus norvegicus [18]) | Ratio (Rattus norvegicus [19]) | Ratio (Rattus norvegicus [20]) | further results |
| --- | --- | --- | --- | --- | --- | --- | --- | --- | --- | --- | --- | --- | --- | --- | --- | --- | --- | --- | --- | --- | --- |
| COc1cc(CC(C)N(C)Cc2ccccc2)c(OC)cc1I (stereo not given) | 0.29% | 1.3 | 0.62% | 12% | 0.75% | 5.3 | 7.8 | 6.9 | 0.09% | 0.1% | 0.52% | 0.15% | 5.8 | 0.12% | 0.21% | 1.2% | 0.19% | 0.7% | 0.09 | 6.3 | Dose (Rattus norvegicus [21]): 0.05%; Dose (Rattus norvegicus [22]): 1.1%; Dose (Rattus norvegicus [23]): 0.63%; Dose (Rattus norvegicus [24]): 1.8%; Dose (Rattus norvegicus [25]): 0.8%; Ratio (Rattus norvegicus [26]): 9.2; Ratio (Rattus norvegicus [27]): 2.1; Dose (Rattus norvegicus [28]): 7.6%; Dose (Rattus norvegicus [29]): 1.3%; Ratio (Rattus norvegicus [30]): 6.7 |
| COc1cc(CC(C)N)c(OC)cc1I (stereo not given) | 0.64% | 4.7 | 0.8% | 5.6% | 3.3% | 17 | 46 | 13 | 0.06% | 0.76% | 1.1% | 0.34% | 18 | 0.07% | 0.32% | 0.92% | 0.29% | 2.8% | 6.7 | 47 | Dose (Rattus norvegicus [21]): 0.4%; Dose (Rattus norvegicus [22]): 0.86%; Dose (Rattus norvegicus [23]): 1.2%; Dose (Rattus norvegicus [24]): 3.2%; Dose (Rattus norvegicus [25]): 0.83%; Ratio (Rattus norvegicus [26]): 12; Ratio (Rattus norvegicus [27]): 14; Dose (Rattus norvegicus [28]): 10%; Dose (Rattus norvegicus [29]): 2.8%; Ratio (Rattus norvegicus [30]): 12 |
